Test results published in ChEMBL document CHEMBL1125727 (J Med Chem, 1991).

What was measured:
Type in all cases: functional, cell-based
UV4 = experiment: Hypersensitivity factor obtained from in vitro cytotoxicities against Chinese hamster ovary derived AA8 / UV4 cell lines; conditions: Cricetulus griseus
Summary of the method: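 HF = IC50(AA8)/IC50(UV4). Both lines kept in Alpha MEM with 10% fetal calf serum and exposed to drug for 18 h, then washed three times and grown 72 h more. Density read by methylene blue. Each IC50 is the nominal concentration giving 50% of control density, with eight controls per plate.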

CHO-AA8 = experiment: Compound was evaluated for in vitro cytotoxicities against Chinese hamster ovary derived AA8 cell lines.; conditions: Cricetulus griseus
Summary of the method: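 AA8 cells kept in exponential growth in Alpha MEM with 10% fetal calf serum. Log-phase cultures in 96-well plates, drug exposure 18 h, ended by three washes with fresh medium, then 72 h further growth. Cell density read by methylene blue staining. IC50 is the nominal concentration reducing cell density to 50% of control, with eight controls per plate.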

P388 [1] = experiment: In vitro cytotoxicity against murine leukemia P388 cell line.; conditions: Mus musculus
Summary of the method: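 P388 cells kept in exponential growth in RPMI 1640 with 10% fetal calf serum. Log-phase cultures in 96-well plates with drug present throughout 72 h growth. Final density read by a modified MTT method. IC50 is the nominal concentration reducing cell density to 50% of control, with eight controls per plate.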

P388 [2] = experiment: Percentage increase in lifespan of drug-related tumor bearing animals when heated at the optimal dose and tested in murine leukemia P388 cell lines.; conditions: Mus musculus
Summary of the method: (§1)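 Mice inoculated intraperitoneally with 10⁶ P388 leukemia cells. Single drug dose on day 1 in 0.1 or 0.2 mL of 30% v/v ethanol/water. Optimal dose given in mg/kg. ILS is the percentage increase in lifespan at the optimal dose, with values above 20% taken as significant.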

P388 [3] = experiment: Optimal dose administered as a single dose by intraperitoneal inoculation of 10 X E6 murine leukemia P388 cell lines.; conditions: Mus musculus; summary of the method: as §1

Question: What does the source list for `CCN(CCCl)c1ccc(CCCNC(=O)c2ccc(NCCCc3ccc(N(CC)CCCl)cc3)c3cc4ccccc4nc23)cc1`?
Answer: HF (UV4): 5.4; IC50 (CHO-AA8): 1.5 µM; IC50 (P388 [1]): 0.29 µM; ILS (P388 [2]): 25%; OD (P388 [3]): 45 mg/kg

Question: What does the source list for `CCN(CCCl)c1ccc(SCCNC(=O)c2ccc(NCCSc3ccc(N(CC)CCCl)cc3)c3cc4ccccc4nc23)cc1`?
Answer: HF (UV4): 7.4; IC50 (CHO-AA8): 9.4 µM; IC50 (P388 [1]): 0.55 µM

Question: With `CN(C)CCNC(=O)c1ccc(NCCCc2ccc(N(CCCl)CCCl)cc2)c2cc3ccccc3nc12` as the compound, how does the HF (UV4) read?
Answer: 19

Question: What about the IC50 (CHO-AA8) of the same compound?
Answer: 0.21 µM

Question: And the IC50 (P388 [1])?
Answer: 0.06 µM

Question: What about the OD (P388 [3]) of the same compound?
Answer: 13.3 mg/kg

Question: What does the source list for `COc1cc(NS(C)(=O)=O)ccc1Nc1ccc(C(=O)NCCCc2ccc(N(CCCl)CCCl)cc2)c2nc3ccccc3cc12`?
Answer: HF (UV4): > 50; IC50 (CHO-AA8): > 4000 µM; IC50 (P388 [1]): 0.18 µM; ILS (P388 [2]): 26%; OD (P388 [3]): 65 mg/kg

Question: What does the source list for `O=C(O)CCCc1ccc(N(CCCl)CCCl)cc1` [CHLORAMBUCIL]?
Answer: HF (UV4): 58; ILS (P388 [2]): 37%; OD (P388 [3]): 225 mg/kg
